Reference: ChEMBL document CHEMBL2407011, “Novel 2-(2,4-dioxo-1,3-thiazolidin-5-yl)acetamides as antioxidant and/or anti-inflammatory compounds” (Eur J Med Chem, 2013)
In brackets after ≈: the same amount, converted by molar mass.

Key:
[1] = system: THP-1; test: Antiinflammatory activity in human THP1 cells assessed as inhibition of PMA-induced IL-1beta secretion preincubated for 1 hr prior PMA-challenge measured after 48 hrs by ELISA; assay type: functional, cell-based
Method in brief: (§1)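 THP1 cells at 2 x 10^5 cells/mL were pretreated 1 h with 5, 10 and 20 µM compound, then stimulated with 10 ng/mL PMA for 48 h. Supernatant IL-1β or MCP-1 was measured by ELISA at 450 nm (corrected at 570 nm) and quantified from a standard curve. Percent inhibition was taken versus control and IC50 derived, reported as mean ± SD of three independent experiments.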

[2] = Hemolysis of human erythrocytes after 30 mins by spectrophotometry; assay type: ADME, cell-based, Erythrocyte
Method in brief: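 Citrated human blood centrifuged (3,000 g, 10 min), erythrocytes washed in PBS pH 7.4 and made up as a 1.25% suspension. Suspension incubated with H2O2 (2.5 mM) and compound (50–300 µg/mL) 30 min at 37 °C, stopped on ice, centrifuged, read at 540 nm. Inhibition = (AH2O2 − Asample)/(AH2O2 − Anormal) × 100.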

[3] = Antioxidant activity assessed as DPPH scavenging activity after 30 mins by UV-visible spectrophotometry; assay type: functional
Method in brief: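 Methanolic compound solutions (5–180 µg/mL) mixed 1:1 by volume with 0.002% DPPH in methanol, shaken and kept in the dark 30 min. Absorbance read at 517 nm; % scavenging = (Acontrol − Asample)/Acontrol × 100. EC50 is the concentration scavenging 50% of radicals; mean of three experiments.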

[4] = Antioxidant activity assessed as superoxide radical scavenging activity after 5 mins by spectrophotometry; assay type: functional
Method in brief: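 Superoxide generated by PMS/NADH reducing NBT, in 16 mM Tris-HCl pH 8.0 with […], 50 µM NBT, 10 µM PMS and compound (5–180 µg/mL). After 5 min at room temperature, formazan read at 560 nm; % scavenging versus control, EC50 from triplicates.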

[5] = Antioxidant activity assessed as inhibition of lipid peroxidation activity after 15 mins by MDA assay; assay type: functional
Method in brief: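 Egg yolk diluted 1:1 in PBS (0.1 M, pH 7.45) served as substrate. Compound (50–300 µg/mL) was added with FeSO4 (25 mM stock) and incubated 15 min at 37 °C. Reaction stopped with 20% TCA plus 0.8% thiobarbituric acid, then heated 15 min at 100 °C. MDA adduct read at 532 nm; % inhibition versus control, EC50 from triplicates.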

[6] = system: THP-1; test: Antiinflammatory activity in human THP1 cells assessed as inhibition of PMA-induced MCP-1 secretion preincubated for 1 hr prior PMA-challenge measured after 48 hrs by ELISA; assay type: functional, cell-based; method in brief: as §1
[7] = system: THP-1; test: Antiinflammatory activity against PMA-stimulated human THP1 cells assessed as IL-1beta levels after 48 hrs by ELISA (reference value: 172 +/- 0.71 pg/ml); assay type: functional
[8] = system: THP-1; test: Antiinflammatory activity against PMA-stimulated human THP1 cells assessed as MCP-1 levels after 48 hrs by ELISA (reference value: 3521.63 +/- 79.78 pg/ml); assay type: functional
[9] = Homo sapiens, Erythrocyte, 0.5 h, read-out: EC50

With `O=C(CC1SC(=O)NC1=O)Nc1nc(-c2ccc(F)cc2)cs1` (stereo not given) the IC50 [1] was over 50 µM, the EC50 ([2]; erythrocyte) was “Not Active” and the EC50 [3] was 52.69 µg/mL (≈ 150 µM). The EC50 [4] was “Not Active”, the EC50 [5] was “Not Active” and the IC50 [6] was 17.6 µM.

With `O=C(CC1SC(=O)NC1=O)Nc1nc(-c2ccc(Br)cc2)cs1` (stereo not given) the IC50 [1] was 33.1 µM, the EC50 ([2]; erythrocyte) was “Not Active” and the EC50 [3] was 49.71 µg/mL (≈ 121 µM). The EC50 [4] was “Not Active”, the EC50 [5] was “Not Active” and the IC50 [6] was 49.1 µM.

With `O=C(CC1SC(=O)NC1=O)Nc1nc(-c2ccc(I)cc2)cs1` (stereo not given) the IC50 [1] was over 50 µM, the EC50 ([2]; erythrocyte) was “Not Active” and the EC50 [3] was “Not Active”. It also gave an IC50 [6] of 31.7 µM.

With `O=C(CC1SC(=O)NC1=O)Nc1nc(-c2ccccc2Cl)cs1` (stereo not given) the IC50 [1] was 18.2 µM, the EC50 [3] was “Not Active” and the IC50 [6] was 26.5 µM.

For `O=C(CC1SC(=O)NC1=O)Nc1nc(-c2cccc(Cl)c2)cs1` (stereo not given), the IC50 [1] was 23.4 µM, the EC50 [3] was “Not Active” and the IC50 [6] was 34.2 µM.

In the case of `Cc1ccccc1-c1csc(NC(=O)CC2SC(=O)NC2=O)n1` (stereo not given), the IC50 [1] is reported as 7.66 µM, the EC50 [3] is reported as “Not Active” and the IC50 [6] is reported as 18.8 µM.

With `Cc1cccc(-c2csc(NC(=O)CC3SC(=O)NC3=O)n2)c1` (stereo not given) the IC50 [1] was 11.7 µM, the EC50 ([2]; erythrocyte) was “Not Active” and the EC50 [3] was 90.16 µg/mL (≈ 260 µM). For the same compound, the EC50 [4] was “Not Active” and the IC50 [6] was 18.9 µM.

For `O=C(CC1SC(=O)NC1=O)Nc1nc(-c2ccccc2F)cs1` (stereo not given), the IC50 [1] was over 50 µM, the EC50 ([2]; erythrocyte) was “Not Active” and the EC50 [3] was 82.5 µg/mL (≈ 235 µM). For the same compound, the EC50 [4] was “Not Active”, the EC50 [5] was “Not Active” and the IC50 [6] was 16.7 µM.

For `COc1ccccc1-c1csc(NC(=O)CC2SC(=O)NC2=O)n1` (stereo not given), the IC50 [1] was 7.23 µM, the EC50 [2, 9] was 96.6 µg/mL (≈ 266 µM) and the EC50 [3] was 58.68 µg/mL (≈ 161 µM). The EC50 [4] was 79.94 µg/mL (≈ 220 µM), the EC50 [5] was 131.79 µg/mL (≈ 363 µM) and the IC50 [6] was over 50 µM.

With `O=C(CC1SC(=O)NC1=O)Nc1nc2ccccc2s1` (stereo not given) the IC50 [1] was over 50 µM, the EC50 [2, 9] was 107 µg/mL (≈ 349 µM) and the EC50 [3] was 52.18 µg/mL (≈ 170 µM). The EC50 [4] was 101.18 µg/mL (≈ 329 µM), the EC50 [5] was 149.7 µg/mL (≈ 487 µM) and the IC50 [6] was 20.8 µM.

For `O=C(CC1SC(=O)NC1=O)Nc1nc2ccc([N+](=O)[O-])cc2s1` (stereo not given), the IC50 [1] was 6.83 µM, the EC50 ([2]; erythrocyte) was “Not Active” and the EC50 [3] was 39.76 µg/mL (≈ 113 µM). The EC50 [4] was “Not Active”, the EC50 [5] was “Not Active” and the IC50 [6] was 20.3 µM.

For `COc1ccc2nc(NC(=O)CC3SC(=O)NC3=O)sc2c1` (stereo not given), the IC50 [1] was 7.03 µM, the EC50 ([2]; erythrocyte) was “Not Active” and the EC50 [3] was 51.82 µg/mL (≈ 154 µM). For the same compound, the EC50 [4] was “Not Active”, the EC50 [5] was “Not Active” and the IC50 [6] was 39.6 µM.

With `CCOc1ccc2nc(NC(=O)CC3SC(=O)NC3=O)sc2c1` (stereo not given) the IC50 [1] was over 50 µM, the EC50 ([2]; erythrocyte) was “Not Active” and the EC50 [3] was 62.9 µg/mL (≈ 179 µM). For the same compound, the EC50 [4] was “Not Active”, the EC50 [5] was “Not Active” and the IC50 [6] was 63.1 µM.

In the case of `O=C(CC1SC(=O)NC1=O)Nc1nc(-c2ccccc2)cs1` (stereo not given), the IC50 [1] is reported as 9.6 µM, the EC50 [3] is reported as “Not Active” and the IC50 [6] is reported as 30.4 µM.

With `O=C(CC1SC(=O)NC1=O)Nc1nc(-c2ccc(Cl)cc2)cs1` (stereo not given) the IC50 [1] was 16.3 µM, the EC50 [3] was “Not Active” and the IC50 [6] was over 50 µM.

Compound `O=C1O[C@H]([C@@H](O)CO)C(O)=C1O` [ASCORBIC ACID] has an EC50 [2, 9] of 96.6 µg/mL (≈ 549 µM), an EC50 [3] of 40.28 µg/mL (≈ 229 µM) and an EC50 [4] of 21.01 µg/mL (≈ 119 µM). The EC50 [5] was 139.97 µg/mL (≈ 795 µM).

`O=c1cc(-c2ccc(O)c(O)c2)oc2cc(O)cc(O)c12` [LUTEOLIN] gave an EC50 [2, 9] of 107 µg/mL (≈ 375 µM), an EC50 [3] of 44.18 µg/mL (≈ 154 µM) and an EC50 [4] of 31.01 µg/mL (≈ 108 µM). It also gave an EC50 [5] of 149.7 µg/mL (≈ 523 µM).

With `CCc1ccc(CCOc2ccc(CC3SC(=O)NC3=O)cc2)nc1` (stereo not given) [PIOGLITAZONE] the IC50 [1] was over 50 µM, the Activity [7] was 165 pg/mL and the Activity [8] was 2588.33 pg/mL. It also gave an IC50 [6] of 18.8 µM.

`CN1C(C(=O)Nc2ccccn2)=C(O)c2ccccc2S1(=O)=O` [PIROXICAM] gave an IC50 [1] of 21.3 µM.
